Results as given in BindingDB's records for PubMed 34730959 (The University of Sydney, 2022).

Biological target: Procathepsin L (Homo sapiens, UniProt P07711)
Experiment: Inhibition of human recombinant Cathepsin L assessed remaining activity using Z-FR-AMC as substrate incubated for 30 mins by fluorometric assay
Outline: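 Recombinant human cathepsins: L, B, V and K at 1.11 nM, S at 4.44 nM. Each was preincubated 30 min at 25 °C with 3333 to 0.006 nM compound. Z-FR-AMC was added at 40 μM final. AMC release rate over 0–30 min was compared with DMSO (ex/em 360/460). IC50 from four technical replicates.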

Sequence of Procathepsin L (P07711 whole entry): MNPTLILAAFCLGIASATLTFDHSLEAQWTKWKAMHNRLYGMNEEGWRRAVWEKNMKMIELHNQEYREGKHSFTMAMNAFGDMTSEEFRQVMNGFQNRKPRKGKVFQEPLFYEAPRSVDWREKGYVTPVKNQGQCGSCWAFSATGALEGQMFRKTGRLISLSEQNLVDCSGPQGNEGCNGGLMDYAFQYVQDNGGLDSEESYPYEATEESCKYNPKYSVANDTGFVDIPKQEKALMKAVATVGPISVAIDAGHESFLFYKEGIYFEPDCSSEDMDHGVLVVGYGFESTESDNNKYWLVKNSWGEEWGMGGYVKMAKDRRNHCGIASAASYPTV

COC1=CC(=O)N(C(=O)/C=C/[C@H](C)NC(=O)[C@H](CCc2ccccc2)NC(=O)[C@H](CC2CCCCC2)NC(=O)[C@H](C(C)C)N(C)C)[C@H]1Cc1c[nH]c2ccccc12
IC50: 6 pM
